TRPC4 act – TRPC4 (mouse) channel activation; AID 2237; B-score at 10 µM; hit rate 0.49% among 310,000; Q9QUQ5; HEK293 TRPC4beta/mu-opioid, Fluo4 calcium fluorescence; hits give high values;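 active = B-score above 5 SD of library B-scores, and initial fluorescence ratio not above library mean plus 5 SD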;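 note: positive B-score marks a calcium rise read as TRPC4 activation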
Target sequence (Q9QUQ5 whole entry, looked up): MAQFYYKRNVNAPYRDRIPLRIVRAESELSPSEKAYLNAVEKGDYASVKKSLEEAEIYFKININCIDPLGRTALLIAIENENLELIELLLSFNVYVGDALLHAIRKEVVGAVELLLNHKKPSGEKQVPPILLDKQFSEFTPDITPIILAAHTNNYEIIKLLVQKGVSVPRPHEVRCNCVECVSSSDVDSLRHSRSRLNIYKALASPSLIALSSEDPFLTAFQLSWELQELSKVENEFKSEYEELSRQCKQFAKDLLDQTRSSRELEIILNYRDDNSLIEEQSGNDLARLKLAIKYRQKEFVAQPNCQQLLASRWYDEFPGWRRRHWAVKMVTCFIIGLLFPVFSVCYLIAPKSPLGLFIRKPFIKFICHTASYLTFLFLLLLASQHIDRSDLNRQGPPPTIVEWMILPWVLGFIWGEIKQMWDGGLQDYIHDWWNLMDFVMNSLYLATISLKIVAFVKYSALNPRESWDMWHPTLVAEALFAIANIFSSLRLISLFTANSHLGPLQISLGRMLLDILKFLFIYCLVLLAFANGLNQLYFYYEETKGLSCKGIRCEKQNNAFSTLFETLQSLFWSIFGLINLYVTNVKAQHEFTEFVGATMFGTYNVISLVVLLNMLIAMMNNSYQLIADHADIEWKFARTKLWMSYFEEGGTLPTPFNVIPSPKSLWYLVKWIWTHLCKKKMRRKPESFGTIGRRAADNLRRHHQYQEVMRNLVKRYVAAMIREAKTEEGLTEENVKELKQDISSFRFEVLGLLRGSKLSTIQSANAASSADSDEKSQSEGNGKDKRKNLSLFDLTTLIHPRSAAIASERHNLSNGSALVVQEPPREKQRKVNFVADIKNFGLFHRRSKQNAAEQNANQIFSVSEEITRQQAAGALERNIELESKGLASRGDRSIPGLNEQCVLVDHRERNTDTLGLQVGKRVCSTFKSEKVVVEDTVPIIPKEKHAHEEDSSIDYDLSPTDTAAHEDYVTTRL
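Material: HEK293 stable line with TRPC4beta plus mu-opioid receptor; technique: Fluo4 calcium-sensitive dye fluorescence, kinetic, 1 Hz baseline; timing: Fluo4 dye loading 45 min at room temperature, 110 s recording; controls: assay buffer as low control, maximal DAMGO as high control; read-out: integrated baseline-normalised fluorescence ratio, converted to per-well B score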
Kir21 inh – Kir2.1 (mouse) channel inhibition; P35561; HEK293-Kir2.1, FluxOR thallium flux fluorescence; hits give low values; B-score at 10 µM; hit rate 0.85% among 310,000;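 active = fluorescence ratio B-score at or below minus 3 SD of library scores, with starting-brightness B-score within 2 SD, cut at about -4.2 in these data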;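 note: channel flux triggered by added potassium and thallium sulfate stimulus; B-score of peak minus minimum fluorescence over baseline after thallium stimulus; more negative B-score means stronger Kir2.1 block with less thallium influx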
TRPC6 act – activates the mouse TRPC6 cation channel. Q61143. HEK293-TRPC6 membrane potential dye fluorescence; hits give high values. B-score at 10 µM. hit rate 0.13% among 310,000. AID 2550;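 active = B-score of the integrated fluorescence ratio above library mean plus 3 SD, and starting fluorescence ratio within library mean plus 5 SD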;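 note: higher score means more depolarization so channel activation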
TRPC6 inh – blocks the mouse TRPC6 cation channel; Q61143; HEK293-TRPC6, membrane potential dye, ACh-evoked depolarization; hits give low values; B-score at 10 µM; hit rate 1.1% among 310,000; AID 2553;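 active = B-score under library mean minus 3 SD, initial fluorescence not abnormally high, positive integrated signal ratio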;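 note: B-score derived from integrated fluorescence ratio over the kinetic read; more negative B-score means stronger inhibition of depolarization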
TRPC4 potent – allosteric potentiators of mouse TRPC4 channel; Q9QUQ5; HEK293 TRPC4beta/mu-opioid, DAMGO EC20, Fluo-4 Ca2+ flux; hits give high values; B-score at 10 µM; hit rate 0.42% among 310,000;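 active = B-score of calcium response area above 5 SD of library B-scores, with initial fluorescence ratio within 5 SD of library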;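 note: B-score of integrated fluorescence ratio over time as area under calcium response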
TRPC4 block – TRPC4 (mouse) channel inhibition | Q9QUQ5 | HEK293 TRPC4beta/mu-opioid, DAMGO-evoked Fluo4 calcium flux; hits give low values | B-score at 10 µM | hit rate 0.39% among 300,000 | AID 2247;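 active = B-score over 3 SD under the library average, no early fluorescence shift, positive overall ratio signal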
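Assay system – HEK293 line stably carrying TRPC4beta and mu-opioid receptor · Doses – single dose · Detection – Fluo4 calcium-dye fluorescence, kinetic read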
* = called active by the depositor; i = inactive; ! = a repeat was not active. Sampled rows, rich in hits. Any-hit rate of the full collection: about 2.9%.

SMILES	TRPC4 act	Kir21 inh	TRPC6 act	TRPC6 inh	TRPC4 potent	TRPC4 block
CC1CN(O)C2CCc3nonc3C12O (centres undefined)	i	2.37	i	i	i	i
O=[N+]([O-])c1ccc(N2CCNCC2)cc1NCc1ccco1	i	-4.42*	i	i	i	i
O=C(Cc1ccccc1)N1CCN(CCCc2ccccc2)CC1	i	0.63	i	i	i	i
COc1nc2ccccc2c(=O)n1-c1ccc(Cl)cc1	i	-0.14	i	i	11*	i
CCOc1cc(CNC(C)C(O)c2ccccc2)cc(Cl)c1OCC (centres undefined)	i	-5.58*	i	i	i	i
CCCn1ncc(C(=O)O)c1C	i	-0.01	i	i	i	i
COc1ccc(Br)cc1CNCCc1ccc2c(c1)OCO2	i	-4.51*	i	i	i	i
CNCC(C)c1ccccc1 (centres undefined)	i	-1.03	i	i	i	i
O=C(CCCN1CCC2(CC1)C(=O)NCN2c1ccccc1)c1ccc(F)cc1	158*	-0.38	i	i	i	i
CC(NCc1ccccc1Cl)C(O)c1ccccc1 (centres undefined)	i	-5.65*	i	i	i	i
COc1cccc(CNCCc2ccc(F)cc2)c1	i	0.04	i	i	i	i
O=C(CN1CCN(c2ccccc2F)CC1)Nc1cccnc1Cl	i	0.1	i	i	i	i
CC(C)CCn1c(=O)c(C(=O)Nc2ccccc2S(N)(=O)=O)c(O)c2ccccc21	i	-0.08	i	i	i	i
CN1CCN(c2ccc([N+](=O)[O-])c(N)c2)CC1	i	0.16	i	i	10*	i
COc1ccc(C(CNC(=O)CCc2ccsc2)N(C)C)cc1 (centres undefined)	108*	0.79	i	i	i	i
Clc1ccc(CNCCc2ccc3c(c2)OCO3)cc1	i	-8.77*	i	i	i	i
Cc1ccc(/C=C2\C(=O)NC(=O)N(CC3CCCO3)C2=O)s1 (centres undefined)	i	-2.5	i	i	i	i
CN(C)CC#CCC(O)(c1ccccc1)C1CCCC1 (centres undefined)	i	-1.15	i	i	i	i
COc1nc2ccccc2c(=O)n1-c1ccc(C)cc1	i	-1.38	i	i	i	i
CN(C)CC#CCn1c2ccccc2c2ccccc21	i	-5.59*	i	i	i	i
O=[N+]([O-])c1ccc(N2CCNCC2)c2ncccc12	69*	0.06	i	-5.55*	24*	i
O=C1NC(=O)N(c2cccc(Cl)c2)C(=O)/C1=C\c1ccc(Sc2nc3ccccc3[nH]2)o1	i	-4.75*	i	i	i	i
CC(C)n1c(O)c(C2c3cc(Cl)ccc3Oc3[nH]c(=O)n(C(C)C)c(=O)c32)c(=O)[nH]c1=O (centres undefined)	i	-4.32*	i	i	i	i
O=C(Nc1ccccc1)c1c(O)[nH]c(=S)[nH]c1=O	i	0.7	i	i	i	i
CCN(CC)CCN/N=C(\C)c1c(O)[nH]c(=O)[nH]c1=O	i	-0.71	i	i	i	i
SMILES	TRPC4 act	Kir21 inh	TRPC6 act	TRPC6 inh	TRPC4 potent	TRPC4 block
CC(NCc1ccc(Cl)c(Cl)c1)C(O)c1ccccc1 (centres undefined)	i	-4.6*	i	i	i	i
CCOC(=O)CNC(=S)N1CC2C[C@@H](C1)Cn1c2cccc1=O	i	1.86	i	i	i	i
CCN(CC)CC(=O)Nc1ccc(Cl)cc1C(=O)c1ccccc1	i	-2.93	i	i	i	-6*
CCC(COC(=O)c1cc(OC)c(OC)c(OC)c1)(c1ccccc1)N(C)C (centres undefined)	54*!	0.04	i	i	i	i
N/C(=N/[N+](=O)[O-])N1CCN(C(=O)c2ccc(Cl)cc2)CC1	i	0.15	i	i	i	i
Cc1c(NC(NC(=O)CF)C(Cl)(Cl)Cl)c(=O)n(-c2ccccc2)n1C (centres undefined)	i	1.19	i	i	i	i
Nc1cc(N2CCNCC2)ccc1[N+](=O)[O-]	77*	-0.27	i	i	26*	i
CSc1ncc(CN2CCCC(C(=O)c3ccccc3SC)C2)cn1 (centres undefined)	i	-0.22	i	i	i	i
CNc1cc(N2CCNCC2)ccc1[N+](=O)[O-]	i	0.51	i	i	13*	i
CN1CCN(c2ccc([N+](=O)[O-])c(N3CCCCC3)c2)CC1	i	-1.96	i	i	i	i
CN1CCN(c2ccc([N+](=O)[O-])c3cccnc23)CC1	64*	0.57	i	i	18*	i
O=[N+]([O-])c1ccc(N2CCNCC2)cc1Sc1ccccn1	i	0.28	i	i	i	i
C1=C(c2c[nH]c3ccccc23)CCN(Cc2ccccc2)C1	i	0.01	i	i	i	i
COc1ccc(CCNCc2ccc(SC)cc2)cc1	101*	-5.54*	i	i	i	i
O=[N+]([O-])c1ccc(N2CCNCC2)cc1N1CCCCCC1	i	-1.11	i	i	18*	i
Cc1cc(N2CCN(C)CC2)nc2ccccc12	i	-0.34	i	i	i	i
CC(=O)C1C2c3ccccc3OC1(C)N=c1s/c(=C/c3cnn(C)c3)c(=O)n12 (centres undefined)	i	-2.28	i	i	i	i
CN1CCN(c2ccc([N+](=O)[O-])c(NCc3ccco3)c2)CC1	i	-0.61	i	i	i	i
c1ccc(C2CN3CCC2CC3)cc1 (centres undefined)	i	-0.17	i	i	i	i
COc1ccc(CCn2c(O)c(/C=N/N3CCCCC3)c(=O)[nH]c2=O)cc1OC	i	-2.59	i	i	i	i
COc1ccc(C2CN(C)CC2C(=O)c2ccc(F)cc2)cc1Cl (centres undefined)	i	0.92	i	i	i	i
COc1ccc(SCC2CN(C)CCC2c2ccc(F)cc2)cc1 (centres undefined)	i	-4.82*	i	i	i	i
